Laboratory results as given in ChEMBL document CHEMBL4825764, “Flavonoid Monomers as Potent, Nontoxic, and Selective Modulators of the Breast Cancer Resistance Protein (ABCG2)” (J Med Chem, 2021).
Active and inactive are the calls of the source. The calls are words filed in the database; no cut-off is given here.

Experiments:
L929 = assay: Cytotoxicity against mouse L929 cells assessed as reduction in cell viability; format: cell-based
Homo sapiens [1] = species: Homo sapiens; assay: Selectivity index, ratio of EC50 for inhibition of P-gp (unknown origin) expressed in LCC6MDR cells assessed as reversal of paclitaxel resistance to EC50 for inhibition of BCRP (unknown origin) transfected in HEK293/R2 cells assessed as reversal of topotecan resistance; format: cell-based
Outline: (§1)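 Selectivity index is the EC50 against the other transporter's line divided by the EC50 in the BCRP line. All values come from 5-day MTS reversal assays. These use topotecan in HEK293/R2 (0–2000 nM) or MCF7-MX100 (0–100 μM), doxorubicin in 2008/MRP1, and paclitaxel in LCC6MDR, each with modulator at 0–1000 nM.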

Homo sapiens [2] = species: Homo sapiens; assay: Selectivity index, ratio of EC50 for inhibition of MRP1 (unknown origin) expressed in 2008/MRP1 cells assessed as reversal of doxorubicin resistance to EC50 for inhibition of BCRP (unknown origin) transfected in HEK293/R2 cells assessed as reversal of topotecan resistance; format: cell-based; outline: as §1
BCRP (ABCG2) [3] = molecular target: T1, BCRP (ABCG2) (Homo sapiens, UniProt Q9UNQ0); assay: Inhibition of BCRP (unknown origin) expressed in HEK293/R2 cells assessed as conformational change by measuring increase in 5D3 shift at 1 uM preincubated for 15 mins followed by FITC mouse antihuman BCRP antibody addition measured after 30 mins by flow cytometry analysis; format: cell-based; conditions: HEK293/R2 cells expressing BCRP, time 45 min
T1 sequence (Q9UNQ0 whole entry): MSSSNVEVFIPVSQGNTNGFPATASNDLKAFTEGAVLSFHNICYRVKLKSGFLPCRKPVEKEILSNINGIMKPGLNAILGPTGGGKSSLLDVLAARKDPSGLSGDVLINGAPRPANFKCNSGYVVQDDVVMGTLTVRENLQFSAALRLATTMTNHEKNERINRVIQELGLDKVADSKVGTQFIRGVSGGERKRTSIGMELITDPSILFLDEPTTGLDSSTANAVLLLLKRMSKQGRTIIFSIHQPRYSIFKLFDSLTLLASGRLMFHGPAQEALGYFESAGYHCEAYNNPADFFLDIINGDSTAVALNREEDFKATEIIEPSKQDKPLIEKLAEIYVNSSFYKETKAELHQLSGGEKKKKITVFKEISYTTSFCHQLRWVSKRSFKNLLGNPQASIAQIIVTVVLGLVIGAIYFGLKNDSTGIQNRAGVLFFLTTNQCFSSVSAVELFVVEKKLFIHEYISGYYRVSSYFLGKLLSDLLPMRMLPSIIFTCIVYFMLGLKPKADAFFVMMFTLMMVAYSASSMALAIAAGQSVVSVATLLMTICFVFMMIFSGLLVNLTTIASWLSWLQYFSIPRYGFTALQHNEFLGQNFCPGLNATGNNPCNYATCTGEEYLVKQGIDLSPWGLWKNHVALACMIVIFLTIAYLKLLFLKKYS
Outline: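 5 × 10^5 HEK293/R2 cells in FACS buffer were shaken 15 min at 37 °C with 1 μM compound. FITC 5D3 anti-BCRP was then added for 30 min at 37 °C and fluorescence read by flow cytometry on FL1. Compound-only background was subtracted and the untreated DMSO shift removed. Result is % of the 1 μM Ko143-induced shift.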

Homo sapiens [4] = species: Homo sapiens; assay: Selectivity index, ratio of EC50 for inhibition of P-gp (unknown origin) expressed in LCC6MDR cells assessed as reversal of paclitaxel resistance to EC50 for Inhibition of BCRP (unknown origin) expressed in MCF7/MX100 cells assessed as reversal of topotecan resistance; format: cell-based; outline: as §1
2008 = assay: Selectivity index, ratio of EC50 for inhibition of MRP1 (unknown origin) expressed in 2008/MRP1 cells assessed as reversal of doxorubicin resistance to Inhibition of BCRP (unknown origin) expressed in MCF7/MX100 cells assessed as reversal of topotecan resistance; format: cell-based; conditions: Homo sapiens; outline: as §1
HEK293 = assay: Effect on BCRP protein expression in human HEK293/R2 cells at 1 to 3 uM after 24 hrs by flow cytometric analysis; format: functional, cell-based; conditions: dose 1-3 µM
Outline: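 HEK293/R2 and HEK293/pcDNA3.1 cells were exposed to 0, 1 or 3 μM compound for 24 hr, with 0.1–0.3% DMSO as solvent control. Cells were trypsinized and stained with FITC anti-human BCRP for 45 min at 4 °C, with an IgG2b-FITC isotype control. Surface signal was read by flow cytometry on FL1 over 50,000 events.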

[5] = molecular target: T2, Broad substrate specificity ATP-binding cassette transporter ABCG2 (Homo sapiens, UniProt Q9UNQ0); assay: Inhibition of BCRP (unknown origin) expressed in human HEK293/R2 cells assessed as increase in intracellular mitoxantrone accumulation by measuring fold change at 1 uM after 2 hrs in presence of mitoxantrone by flow cytometry analysis relative to control; format: cell-based; conditions: hek293/r2, 2 h
T2 sequence (Q9UNQ0 whole entry): T1 sequence (Q9UNQ0 whole entry)
Outline: (§2)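 5 × 10^5 HEK293/pcDNA3.1 or HEK293/R2 cells in 1 mL were incubated 2 hr at 37 °C with 50 μM topotecan or 5 μM mitoxantrone plus 1 or 2 μM modulator, with DMSO as the vehicle control. Cells were washed in cold PBS and resuspended in FACS buffer. Flow cytometry read FL1 (topotecan) or FL4 (mitoxantrone) over 50,000 events, normalized to wild-type cells.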

[6] = molecular target: T2, Broad substrate specificity ATP-binding cassette transporter ABCG2; assay: Inhibition of BCRP (unknown origin) expressed in wild type HEK293/pcDNA3.1 cells assessed as increase in intracellular topotecan accumulation at 1 to 2 uM after 2 hrs in presence of topotecan by flow cytometry analysis relative to control; format: cell-based; conditions: hek293, 2 h, dose 1-2 µM; outline: as §2
[7] = molecular target: T2, Broad substrate specificity ATP-binding cassette transporter ABCG2; assay: Inhibition of BCRP (unknown origin) expressed in wild type HEK293/pcDNA3.1 cells assessed as increase in intracellular mitoxantrone accumulation at 1 to 2 uM after 2 hrs in presence of mitoxantrone by flow cytometry analysis relative to control; format: cell-based; conditions: hek293, 2 h, dose 1-2 µM; outline: as §2
[8] = molecular target: T2, Broad substrate specificity ATP-binding cassette transporter ABCG2; assay: Inhibition of BCRP (unknown origin) expressed in human HEK293/R2 cells assessed as increase in intracellular topotecan accumulation by measuring fold change at 2 uM after 2 hrs in presence of topotecan by flow cytometry analysis relative to control; format: cell-based; conditions: hek293/r2, 2 h; outline: as §2
Homo sapiens [9] = species: Homo sapiens; assay: Selectivity index, ratio of EC50 for inhibition of MRP1 (unknown origin) expressed in 2008/MRP1 cells assessed as reversal of mitoxantrone resistance to EC50 for inhibition of BCRP (unknown origin) expressed in HEK293/R2 cells assessed as reversal of mitoxantrone resistance; format: cell-based
Outline: (§3)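 Selectivity index is the EC50 in 2008/MRP1 or LCC6MDR divided by the EC50 in HEK293/R2. All three lines were measured by 5-day mitoxantrone co-incubation with modulator, with MTS/PMS read-out at 490 nm.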

Homo sapiens [10] = species: Homo sapiens; assay: Selectivity index, ratio of EC50 for inhibition of P-gp (unknown origin) expressed in LCC6MDR cells assessed as reversal of mitoxantrone resistance to EC50 for inhibition of BCRP (unknown origin) expressed in HEK293/R2 cells assessed as reversal of mitoxantrone resistance; format: cell-based; outline: as §3
[11] = molecular target: T2, Broad substrate specificity ATP-binding cassette transporter ABCG2; assay: Inhibition of BCRP (unknown origin) expressed in human HEK293/R2 cells assessed as increase in intracellular mitoxantrone accumulation by measuring fold change at 2 uM after 2 hrs in presence of mitoxantrone by flow cytometry analysis relative to control; format: cell-based; conditions: hek293/r2, 2 h; outline: as §2
[12] = molecular target: T2, Broad substrate specificity ATP-binding cassette transporter ABCG2; assay: Inhibition of BCRP (unknown origin) expressed in human HEK293/R2 cells assessed as increase in intracellular topotecan accumulation by measuring fold change at 1 uM after 2 hrs in presence of topotecan by flow cytometry analysis relative to control; format: cell-based; conditions: hek293/r2, 2 h; outline: as §2
BCRP (ABCG2) [13] = molecular target: T1, BCRP (ABCG2); assay: Inhibition of BCRP (unknown origin) expressed in HEK293/R2 cells assessed as conformational change by measuring increase in 5D3 shift at 10 uM preincubated for 15 mins followed by FITC mouse antihuman BCRP antibody addition measured after 30 mins by flow cytometry analysis; format: cell-based; conditions: HEK293/R2 cells expressing BCRP, time 45 min
Outline: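 HEK293/R2 cells (5 x 10⁵) in FACS buffer (0.1 % BSA, 1 mM EDTA in PBS) were pre-incubated with compound for 15 min at 37 °C with shaking. FITC anti-human BCRP antibody (clone 5D3) was then added for 30 min at 37 °C. Cells were washed and read by flow cytometry (FL1, 50,000 events). Compound-only FITC background and the DMSO-control signal were subtracted, and the shift was expressed as % of the 1 µM Ko143 shift.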

COC(=O)c1cccc(COc2c(-c3ccc(OCCOCCOCCn4cc(CCN5C(=O)c6ccccc6C5=O)nn4)cc3)oc3ccccc3c2=O)c1
IC50 (L929): > 100 µM
Ratio EC50 (Homo sapiens [1]): 6
Ratio EC50 (Homo sapiens [2]): 6

COc1cc2c(cc1OC)CN(CCc1ccc(NC(=O)c3cccc4c(=O)c5cccc(OC)c5[nH]c34)cc1)CC2
inhibition at 0.5 h, 1 µM (BCRP (ABCG2) [3]): 100%

COC(=O)c1cccc(COc2c(-c3ccc(OCCOCCn4cc(CNc5ccccc5)nn4)cc3)oc3ccccc3c2=O)c1
Ratio EC50 (Homo sapiens [4]): 23
IC50 (L929): > 100 µM
Ratio EC50 (Homo sapiens [1]): 38
Ratio EC50 2008: 23
Ratio EC50 (Homo sapiens [2]): 38

COC(=O)c1cccc(COc2c(-c3ccc(OCCOCCOCCN=[N+]=[N-])cc3)oc3ccccc3c2=O)c1
Ratio EC50 (Homo sapiens [4]): 18
IC50 (L929): 28.4 µM
Ratio EC50 (Homo sapiens [1]): 35
Ratio EC50 2008: 60
Ratio EC50 (Homo sapiens [2]): 118

COC(=O)c1cccc(COc2c(-c3ccc(OCCOCCn4cc(CN(C)Cc5ccccc5)nn4)cc3)oc3ccccc3c2=O)c1
Activity (HEK293): inactive
Ratio EC50 (Homo sapiens [4]): 286
fold change (FC) [5]: 6.2
inhibition (INH) [6]: Not Active
inhibition (INH) [7]: Not Active
IC50 (L929): > 100 µM
fold change (FC) [8]: 7
Ratio EC50 (Homo sapiens [9]): 40
Ratio EC50 (Homo sapiens [1]): 67
Ratio EC50 (Homo sapiens [10]): 38
fold change (FC) [11]: 6.3
Ratio EC50 2008: 286
fold change (FC) [12]: 7.2
Ratio EC50 (Homo sapiens [2]): 67

COC(=O)c1cccc(COc2c(-c3ccc(OCCOCCn4cc(CN(Cc5ccccc5)Cc5ccccc5)nn4)cc3)oc3ccccc3c2=O)c1
Ratio EC50 (Homo sapiens [4]): 34
IC50 (L929): > 100 µM
Ratio EC50 (Homo sapiens [1]): 31
Ratio EC50 2008: 34
Ratio EC50 (Homo sapiens [2]): 31

COC(=O)c1cccc(COc2c(-c3ccc(OCCOCCOCCn4cc(CN(CCO)Cc5ccccc5)nn4)cc3)oc3ccccc3c2=O)c1
Activity (HEK293): inactive
Ratio EC50 (Homo sapiens [4]): 193
fold change (FC) [5]: 6.5
inhibition (INH) [6]: Not Active
inhibition (INH) [7]: Not Active
IC50 (L929): > 100 µM
fold change (FC) [8]: 7
Ratio EC50 (Homo sapiens [9]): 4
Ratio EC50 (Homo sapiens [1]): 220
Ratio EC50 (Homo sapiens [10]): 5
fold change (FC) [11]: 5.8
Ratio EC50 2008: 625
fold change (FC) [12]: 7.1
Ratio EC50 (Homo sapiens [2]): 714

COC(=O)c1cccc(COc2c(-c3ccc(OCCOCCOCCn4cc(CCCCOc5ccc(C=O)cc5)nn4)cc3)oc3ccccc3c2=O)c1
Ratio EC50 (Homo sapiens [4]): 26
IC50 (L929): 37.8 µM
Ratio EC50 (Homo sapiens [1]): 53
Ratio EC50 2008: 23
Ratio EC50 (Homo sapiens [2]): 46

CCOc1ccc(-c2nc3cc(-c4nc5cc(N6CCN(C)CC6)ccc5[nH]4)ccc3[nH]2)cc1
inhibition at 0.5 h, 10 µM (BCRP (ABCG2) [13]): 19%

COC(=O)c1cccc(COc2c(-c3ccc(OCCOCCOCCn4cc(CN(C)Cc5ccccc5)nn4)cc3)oc3ccccc3c2=O)c1
Ratio EC50 (Homo sapiens [4]): 29
IC50 (L929): > 100 µM
Ratio EC50 (Homo sapiens [1]): 51
Ratio EC50 2008: 35
Ratio EC50 (Homo sapiens [2]): 62

C#CCCCCOc1ccc(-c2oc3ccccc3c(=O)c2OCc2cccc(C(=O)OC)c2)cc1
Ratio EC50 (Homo sapiens [4]): 24
IC50 (L929): > 100 µM
Ratio EC50 (Homo sapiens [1]): 19
Ratio EC50 2008: 30
Ratio EC50 (Homo sapiens [2]): 23

COC(=O)c1cccc(COc2c(-c3ccc(OCCOCCn4cc(CCN5C(=O)c6ccccc6C5=O)nn4)cc3)oc3ccccc3c2=O)c1
Ratio EC50 (Homo sapiens [4]): 10
IC50 (L929): > 100 µM
Ratio EC50 (Homo sapiens [1]): 22
Ratio EC50 2008: 10
Ratio EC50 (Homo sapiens [2]): 22

COC(=O)c1cccc(COc2c(-c3ccc(OCCCCc4cn(CCOCCO)nn4)cc3)oc3ccccc3c2=O)c1
Ratio EC50 (Homo sapiens [4]): 22
IC50 (L929): 13.3 µM
Ratio EC50 (Homo sapiens [1]): 61
Ratio EC50 2008: 36
Ratio EC50 (Homo sapiens [2]): 100

COC(=O)c1cccc(COc2c(-c3ccc(OCCOCCN=[N+]=[N-])cc3)oc3ccccc3c2=O)c1
Ratio EC50 (Homo sapiens [4]): 20
IC50 (L929): 67.5 µM
Ratio EC50 (Homo sapiens [1]): 12
Ratio EC50 2008: 20
Ratio EC50 (Homo sapiens [2]): 12

O=c1c(O)c(-c2ccc(O)c(O)c2)oc2cc(O)cc(O)c12 [QUERCETIN]
inhibition at 0.5 h, 10 µM (BCRP (ABCG2) [13]): 39%
